Data from ChEMBL document CHEMBL1157401, “Anticancer activity of isoobtusilactone A from Cinnamomum kotoense: involvement of apoptosis, cell-cycle dysregulation, mitochondria regulation, and reactive oxygen species” (J Nat Prod, 2008).
The source made the active and inactive calls. No cut-off for these calls is given here.

Experiments:
A549 [1] = experiment: Cell cycle arrest in human A549 cells assessed as accumulation at subG1 phase at 100 uM after 48 hrs; type: functional
Method in brief: (§1)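 Flow cytometry of cell cycle: A549 (5 × 10^5 per 60 mm dish) treated next day with 50 or 100 µM for 24, 48 or 72 h. Adherent and floating cells pooled, fixed in PBS-MeOH 1:2 at 4 °C for at least 18 h, then stained 30 min in the dark with PI 50 µg/mL plus RNase A 50 µg/mL. Sub-G1 taken as the subdiploid fraction; at least three runs.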

A549 [2] = experiment: Cell cycle arrest in human A549 cells assessed as accumulation at G1 phase at 100 uM after 72 hrs; type: functional; method in brief: as §1
A549 [3] = experiment: Cell cycle arrest in human A549 cells assessed as accumulation at S phase at 100 uM after 72 hrs; type: functional; method in brief: as §1
A549 [4] = experiment: Cell cycle arrest in human A549 cells assessed as accumulation at G2/M phase at 100 uM after 72 hrs; type: functional; method in brief: as §1
A549 [5] = experiment: Cell cycle arrest in human A549 cells assessed as accumulation at subG1 phase at 100 uM after 72 hrs; type: functional; method in brief: as §1
A549 [6] = experiment: Induction of apoptosis in human A549 cells assessed as DNA fragmentation after 12 hrs; type: functional, cell-based
Method in brief: (§2)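 Apoptosis by cytoplasmic mono- and oligonucleosomes (nucleosome ELISA): A549 cells given 1, 10 or 100 µM for 6, 12, 18 or 24 h and lysed, then lysate assayed photometrically. Expressed relative to control; three experiments, mean ± SE, ANOVA with Dunnett's test.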

A549 [7] = experiment: Induction of apoptosis in human A549 cells assessed as DNA fragmentation after 24 hrs; type: functional, cell-based; method in brief: as §2
A549 [8] = experiment: Induction of apoptosis in human A549 cells assessed as apoptotic nucleosome at 1 uM after 6 hrs; type: functional; method in brief: as §2
A549 [9] = experiment: Induction of apoptosis in human A549 cells assessed as apoptotic nucleosome at 1 uM after 24 hrs; type: functional; method in brief: as §2
A549 [10] = experiment: Induction of apoptosis in human A549 cells assessed as apoptotic nucleosome at 100 uM after 6 hrs; type: functional; method in brief: as §2
A549 [11] = experiment: Induction of apoptosis in human A549 cells assessed as apoptotic nucleosome at 100 uM after 24 hrs; type: functional; method in brief: as §2
A549 [12] = experiment: Induction of p53 level in human A549 cells at 100 uM after 12 hrs by ELISA; type: functional, cell-based
Method in brief: (§3)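 p53, p21/WAF1 and p27kip1 in A549 lysates by sandwich ELISA after 1, 10 or 100 µM for 6-24 h. Lysate incubated 2 h for p53 and p27kip1, 1 h for p21, at room temperature. HRP-streptavidin and TMB used, absorbance read at 450 nm, values from standard curves. Three experiments, mean ± SE.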

A549 [13] = experiment: Induction of p21/WAF1 protein level in human A549 cells at 100 uM after 18 hrs by ELISA; type: functional, cell-based; method in brief: as §3
A549 [14] = experiment: Increase in Bax level in human A549 cells after 6 hrs by ELISA; type: functional, cell-based
Method in brief: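 Bax and Bcl-2 in A549 lysates by sandwich ELISA after 1, 10 or 100 µM for 6-24 h. Lysate incubated 1 h at room temperature, HRP-streptavidin and TMB used, absorbance read at 450 nm. Levels interpolated from protein standard curves and compared with vehicle; three experiments, mean ± SE, ANOVA with Dunnett's test.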

A549 [15] = experiment: Decrease in mitochondrial potential in human A549 cells assessed as decrease in fluorescent intensity of rhodamine 123 staining; type: functional, cell-based
Method in brief: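 Mitochondrial membrane potential: A549 cells with or without 100 µM for 6, 12, 18 or 24 h, then moved to serum-free medium containing 10 µM rhodamine 123 for 15 min at 37 °C. Cells collected and fluorescence read within 15 min, ex 490 / em 515 nm.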

A549 [16] = experiment: Induction of cytochrome C release in human A549 cells by ELISA; type: functional, cell-based; conditions: TDE = time-dependent effect
Method in brief: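 Cytochrome c release: A549 cells given 100 µM or DMSO vehicle for 6, 12, 18 or 24 h at 37 °C. Cytosolic fraction taken by digitonin permeabilization and mitochondrial fraction by detergent lysis, each measured by cytochrome c ELISA. Three experiments, mean ± SE.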

A549 [17] = experiment: Induction of apoptosis in human A549 cells assessed as caspase 9 activation at 100 uM; type: functional, cell-based
Method in brief: (§4)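 Caspase-9 and caspase-3 activity: A549 cells given 100 µM for 6-24 h and lysed on ice 1 h. 80 µg lysate incubated with substrate at pH 7.2, 37 °C, 1 h in the dark. Caspase-9 read colorimetrically at 405 nm and caspase-3 with AFC substrate, ex 400 / em 520 nm. Reported as percent change versus the 0 h group.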

A549 [18] = experiment: Induction of apoptosis in human A549 cells assessed as caspase 3 activation at 100 uM; type: functional, cell-based; method in brief: as §4
A549 [19] = experiment: Antioxidant activity in human A549 cells assessed as increase in dichlorofluorescein florescence intensity after 30 mins relative to untreated cells; type: functional, cell-based
Method in brief: (§5)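 Intracellular ROS (H2O2/peroxide) by DCF fluorescence: A549 cells at 80% confluence exposed to 100 µM for 30 min, then 10 µM DCFH-DA 30 min in the dark, trypsinized and resuspended in PBS. Read by flow cytometry, ex 488 / em 525-550 nm. For scavenger tests, NAC (10 mM) or other agents given 30 min before compound.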

A549 [20] = experiment: Antioxidant activity in human A549 cells assessed as N-acetyl-l-cysteine-induced production of H2O2; type: functional, cell-based; method in brief: as §5
A549 [21] = experiment: Reversal of antiproliferative activity against human A549 cells in presence of N-acetyl-l-cysteine; type: functional, cell-based
Method in brief: (§6)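 ROS-dependence of growth inhibition: A549 cells pretreated with NAC (10 mM) or L-NAME (100 µM) for 2 h, then 100 µM compound for 24 h. Proliferation read by MTT assay at OD 570 nm.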

A549 [22] = experiment: Reversal of antiproliferative activity against human A549 cells in presence of nitro-L-arginine methyl ester; type: functional, cell-based; method in brief: as §6
A549 [23] = experiment: Inhibition of migration in human A549 cells; type: functional, cell-based
Method in brief: (§7)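 Transwell migration with 8 µm inserts, or Matrigel-coated inserts for invasion: 5 × 10^4 A549 cells in serum-free medium placed in the upper chamber over medium with 10% FBS, 24 h at 37 °C, 5% CO2. Migrated cells stained, dye extracted and read at 560 nm. Reported as percent of control; compound tested at 1 and 10 µM, with NAC pretreatment in reversal tests.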

A549 [24] = experiment: Inhibition of invasion in human A549 cells; type: functional, cell-based; method in brief: as §7
A549 [25] = experiment: Reversal of inhibition of migration in human A549 cells at 10 uM in presence of N-acetyl-l-cysteine; type: functional, cell-based; method in brief: as §7
A549 [26] = experiment: Reversal of inhibition of invasion in human A549 cells at 10 uM in presence of N-acetyl-l-cysteine; type: functional, cell-based; method in brief: as §7
A549 [27] = experiment: Induction of p27kip1 level in human A549 cells at 100 uM after 18 hrs by ELISA; type: functional, cell-based; method in brief: as §3

Question: What does the source list for `C=C1OC(=O)/C(=C/CCCCCCCCCCCCC)[C@@H]1O` [ISOOBTUSILACTONE A]?
Answer: Activity (A549 [1]): 47.64%; Activity (A549 [2]): 41.73%; Activity (A549 [3]): 16.24%; Activity (A549 [4]): 42.03%; Activity (A549 [5]): 60.25%; Activity (A549 [6]): Active; Activity (A549 [7]): Active; Activity (A549 [8]): 3.5; Activity (A549 [9]): 16; Activity (A549 [10]): 4.5; Activity (A549 [11]): 25; Activity (A549 [12]): Active; Activity (A549 [13]): Active; Activity (A549 [14]): Active; Activity (A549 [15]): Active; Activity (A549 [16]): tde; Activity (A549 [17]): Active; Activity (A549 [18]): Active; Activity (A549 [19]): Active; Activity (A549 [20]): Active; Activity (A549 [21]): inactive; Activity (A549 [22]): Active; Activity (A549 [23]): Active; Activity (A549 [24]): Active; Activity (A549 [25]): Active; Activity (A549 [26]): Active; Activity (A549 [27]): Active
